In ChEMBL document CHEMBL2040742, “Predicting and improving the membrane permeability of peptidic small molecules” (J Med Chem, 2012) one finds Papp and Ratio data, which are given here for 3 compounds.

What all share (assay type): ADME, cell-based, Canis lupus familiaris
Details in all cases: dog

Data set [1] concerns MDCK. Kind of data set: Apparent permeability from basal to apical side of MDCK cells expressing MDR1 at 2 uM by LC-MS/MS analysis. In outline:
(§1)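 MDR1-MDCK monolayers grown on PET inserts (seeded 2 × 10⁵ cells/cm², 4-6 days to confluence). Compound diluted from 10 mM stock into HBSS pH 7.4 to 2 μM, dosed apically or basolaterally. Analyte quantified by LC-MS/MS as analyte/IS peak area ratio. Papp from 0.084 cm² monolayer area and initial donor concentration. Triplicate, reported as means.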

The subject of data set [2] is MDCK. Kind of data set: Efflux ratio of apparent permeability from basal to apical side to apical to basal side of MDCK cells expressing MDR1 at 2 uM by LC-MS/MS analysis.
Data set [3] deals with MDCK. Kind of data set: Apparent permeability from apical to basal side of MDCK cells expressing MDR1 at 2 uM by LC-MS/MS analysis. In a few lines:
as §1

Usually Papp stands for a coefficient for how fast a substance crosses the barrier. With `N#CCNC(=O)[C@H](Cc1c[nH]cn1)NC(=O)OCc1ccccc1`, the figures for the Papp in the data set on MDCK [1] and in the data set with MDCK [3] were 29.4 nm/s and 5.1 nm/s, respectively. Further, the Ratio in the data set with MDCK [2] is on record as 5.8.
Take `NC(=O)[C@H](Cc1ccccc1)NC(=O)OCc1ccccc1`: the Papp in the data set with MDCK [1] is on record as 211 nm/s; in the data set on MDCK [3], 246 nm/s. Further, the Ratio with MDCK [2] worked out at 0.86.
With `NC(=O)[C@H](Cc1ccncc1)NC(=O)OCc1ccccc1`, the Papp in the data set with MDCK [1] stood at 134 nm/s; in the data set with MDCK [3] it was 43.1 nm/s. In addition, the Ratio in the data set with MDCK [2] came to 3.1.
